Assay [1] is described as follows: Inhibition of MSK1/2 in human HeLa cells lysate at 10 uM pre incubated for 15 mins followed by ADP acyl phosphate probe addition and measured after 10 mins by LC-MS/MS analysis relative to control. The conditions noted are these: 25 min, condition cancer.
Assay [2] has as its target Focal adhesion kinase 1 (Homo sapiens, UniProt Q05397). Kind of assay: Inhibition of FAK in human HeLa cells lysate pre incubated for 15 mins followed by ADP acyl phosphate probe addition and measured after 10 mins by LC-MS/MS analysis. The format is subcellular.
For assay [3], the target named is MAP/microtubule affinity-regulating kinase 3 (Homo sapiens, UniProt P27448). Kind of assay: Inhibition of MARK3 in human HeLa cells lysate at 2 uM pre incubated for 15 mins followed by ADP acyl phosphate probe addition and measured after 10 mins by LC-MS/MS analysis relative to control. In kind it is subcellular. The conditions noted are these: time 25.0 min.
The target in assay [4] is Mitogen-activated protein kinase 14 (Homo sapiens, UniProt Q16539). Kind of assay: Inhibition of P38a interaction site in human HeLa cells lysate pre incubated for 15 mins followed by ATP acyl phosphate probe addition and measured after 10 mins by LC-MS/MS analysis. The format is subcellular.
Chain of Mitogen-activated protein kinase 14 (Q16539 whole entry, canonical isoform): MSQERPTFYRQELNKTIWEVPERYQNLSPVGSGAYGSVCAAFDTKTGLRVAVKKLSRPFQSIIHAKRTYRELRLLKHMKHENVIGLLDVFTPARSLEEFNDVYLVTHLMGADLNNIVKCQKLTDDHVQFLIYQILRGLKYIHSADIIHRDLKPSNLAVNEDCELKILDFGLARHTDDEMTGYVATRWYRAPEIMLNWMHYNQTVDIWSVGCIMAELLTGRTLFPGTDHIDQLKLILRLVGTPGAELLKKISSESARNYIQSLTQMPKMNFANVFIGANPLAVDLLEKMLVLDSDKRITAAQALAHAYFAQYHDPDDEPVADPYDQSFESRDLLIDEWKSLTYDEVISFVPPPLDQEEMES
Assay [5] concerns the target Glycogen synthase kinase-3 beta (Homo sapiens, UniProt P49841). Kind of assay: Inhibition of GSK3B isoform 2 in human HeLa cells lysate at 50 uM pre incubated for 15 mins followed by ADP acyl phosphate probe addition and measured after 10 mins by LC-MS/MS analysis relative to control. The format is subcellular. The settings on record: time 25.0 min.
In assay [6] the target is Calcium/calmodulin-dependent protein kinase type 1D (Homo sapiens, UniProt Q8IU85). Kind of assay: Inhibition of CAMK1d in human HeLa cells lysate at 50 uM pre incubated for 15 mins followed by ATP acyl phosphate probe addition and measured after 10 mins by LC-MS/MS analysis relative to control. The settings on record: time 25.0 min. In kind it is subcellular. The essentials: (§1)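 KiNativ-type profiling in HeLa lysate (5 mg/mL total protein). Lysate preincubated 15 min with inhibitor at 50, 10, 2, 0.8 or 0 μM, then ATP or ADP acylphosphate probe added (5 μM final) for 10 min. Reaction stopped with urea and analysed by targeted MS, using up to four fragment ions per kinase peptide-probe conjugate. % inhibition calculated against untreated lysate. Duplicate reactions.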
Chain of Calcium/calmodulin-dependent protein kinase type 1D (Q8IU85 whole entry, looked up, the tested form may be a part): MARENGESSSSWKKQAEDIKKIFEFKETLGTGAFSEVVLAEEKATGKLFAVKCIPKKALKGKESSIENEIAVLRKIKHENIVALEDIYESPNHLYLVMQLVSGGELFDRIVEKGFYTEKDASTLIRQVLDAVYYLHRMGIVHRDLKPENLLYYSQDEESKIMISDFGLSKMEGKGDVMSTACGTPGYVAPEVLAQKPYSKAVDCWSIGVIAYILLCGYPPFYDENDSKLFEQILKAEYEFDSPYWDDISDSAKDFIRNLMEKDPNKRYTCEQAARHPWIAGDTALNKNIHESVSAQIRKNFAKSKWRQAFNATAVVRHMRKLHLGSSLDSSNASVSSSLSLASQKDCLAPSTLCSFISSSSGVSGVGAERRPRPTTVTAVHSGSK

Assay [7] concerns the target PKC alpha and beta-2 (Homo sapiens, UniProt P17252+P05771). As to the kind of experiment: Inhibition of PKCalpha/beta in human HeLa cells lysate pre incubated for 15 mins followed by ATP acyl phosphate probe addition and measured after 10 mins by LC-MS/MS analysis. In kind it is subcellular.
Assay [8] concerns the target Insulin receptor (Homo sapiens, UniProt P06213). Kind of assay: Inhibition of INSR in human HeLa cells lysate pre incubated for 15 mins followed by ADP acyl phosphate probe addition and measured after 10 mins by LC-MS/MS analysis. In kind it is subcellular.
The target of assay [9] is T1, Phosphatidylinositol 5-phosphate 4-kinase type-2 alpha (Homo sapiens) (UniProt P48426).
T1 sequence (whole entry): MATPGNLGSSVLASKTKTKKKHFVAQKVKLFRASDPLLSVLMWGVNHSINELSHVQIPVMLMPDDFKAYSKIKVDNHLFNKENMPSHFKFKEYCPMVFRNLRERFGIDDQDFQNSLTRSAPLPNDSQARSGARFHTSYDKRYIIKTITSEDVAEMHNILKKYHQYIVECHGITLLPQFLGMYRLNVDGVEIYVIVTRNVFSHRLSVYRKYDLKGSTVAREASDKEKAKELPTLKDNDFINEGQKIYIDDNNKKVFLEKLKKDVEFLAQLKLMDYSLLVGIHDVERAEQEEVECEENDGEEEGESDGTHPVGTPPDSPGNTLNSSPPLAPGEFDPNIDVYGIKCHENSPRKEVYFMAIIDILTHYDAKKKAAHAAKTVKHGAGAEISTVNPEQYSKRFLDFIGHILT
Kind of assay: Inhibition of PIP5K2A LIP1 site in human HeLa cells lysate at 10 uM pre incubated for 15 mins followed by ADP acyl phosphate probe addition and measured after 10 mins by LC-MS/MS analysis relative to control. The conditions noted are these: time 25.0 min. In kind it is subcellular.

The target of assay [10] is Serine/threonine-protein kinase TAO3 (Homo sapiens, UniProt Q9H2K8). Kind of assay: Inhibition of TAO3 in human HeLa cells lysate pre incubated for 15 mins followed by ATP acyl phosphate probe addition and measured after 10 mins by LC-MS/MS analysis. In kind it is subcellular.
Assay [11] deals with Serine/threonine-protein kinase ATR (Homo sapiens, UniProt Q13535). As to the kind of experiment: Inhibition of ATR in human HeLa cells lysate at 50 uM pre incubated for 15 mins followed by ATP acyl phosphate probe addition and measured after 10 mins by LC-MS/MS analysis relative to control. The settings on record: time 25.0 min. The format is subcellular. The essentials: as §1

Assay [12] has as its target Activated CDC42 kinase 1 (Homo sapiens, UniProt Q07912). Kind of assay: Inhibition of ACK1 in human HeLa cells lysate at 10 uM pre incubated for 15 mins followed by ADP acyl phosphate probe addition and measured after 10 mins by LC-MS/MS analysis relative to control. The settings on record: time 25.0 min. In kind it is subcellular. In outline: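 HeLa cell lysates (5 mg/mL total protein) were preincubated with inhibitor at 0, 0.8, 2, 10 or 50 μM for 15 min. ATP or ADP acylphosphate probe was then added (5 μM final) for 10 min, and reactions were stopped with urea. Up to four fragment ions per kinase probe-peptide were quantified by targeted MS. % inhibition was taken relative to untreated lysate. Run in duplicate.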

Assay [13] deals with Ephrin type-B receptor 4 (Homo sapiens) (UniProt P54760). As to the kind of experiment: Inhibition of EphB4 in human HeLa cells lysate at 10 uM pre incubated for 15 mins followed by ATP acyl phosphate probe addition and measured after 10 mins by LC-MS/MS analysis relative to control. In kind it is subcellular. The conditions noted are these: time 25.0 min.
Chain of Ephrin type-B receptor 4 (Homo sapiens) (P54760 whole entry): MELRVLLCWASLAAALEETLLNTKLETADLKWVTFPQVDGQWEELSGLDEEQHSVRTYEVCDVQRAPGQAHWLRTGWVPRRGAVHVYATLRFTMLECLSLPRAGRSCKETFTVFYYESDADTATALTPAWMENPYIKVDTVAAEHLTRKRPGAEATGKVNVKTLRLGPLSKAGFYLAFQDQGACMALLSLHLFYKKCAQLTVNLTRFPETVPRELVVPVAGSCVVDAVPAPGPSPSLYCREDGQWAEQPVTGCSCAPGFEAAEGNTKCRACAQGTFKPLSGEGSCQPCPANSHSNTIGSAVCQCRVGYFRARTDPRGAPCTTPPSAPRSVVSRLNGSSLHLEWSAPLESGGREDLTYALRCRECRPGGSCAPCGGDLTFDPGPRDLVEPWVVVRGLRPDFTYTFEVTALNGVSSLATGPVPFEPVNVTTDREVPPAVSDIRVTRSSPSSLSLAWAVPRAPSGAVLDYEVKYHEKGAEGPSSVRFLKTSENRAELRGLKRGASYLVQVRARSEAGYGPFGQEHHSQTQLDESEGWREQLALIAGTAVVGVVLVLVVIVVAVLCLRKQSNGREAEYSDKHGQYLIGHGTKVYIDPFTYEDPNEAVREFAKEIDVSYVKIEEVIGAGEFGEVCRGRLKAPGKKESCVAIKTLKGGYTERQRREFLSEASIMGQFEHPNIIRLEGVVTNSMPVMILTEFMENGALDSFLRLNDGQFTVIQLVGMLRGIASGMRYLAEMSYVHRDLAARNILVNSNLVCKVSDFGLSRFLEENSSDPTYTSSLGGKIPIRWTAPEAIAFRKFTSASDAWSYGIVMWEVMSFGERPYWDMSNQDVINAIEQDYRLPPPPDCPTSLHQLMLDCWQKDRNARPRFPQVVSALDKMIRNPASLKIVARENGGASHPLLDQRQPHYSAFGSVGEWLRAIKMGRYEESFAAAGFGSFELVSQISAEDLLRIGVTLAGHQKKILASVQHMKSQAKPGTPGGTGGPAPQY
For assay [14], the target named is Mitogen-activated protein kinase 3 (Homo sapiens, UniProt P27361). As to the kind of experiment: Inhibition of ERK1 in human HeLa cells lysate pre incubated for 15 mins followed by ADP acyl phosphate probe addition and measured after 10 mins by LC-MS/MS analysis. The format is subcellular.
Chain of Mitogen-activated protein kinase 3 (P27361 whole entry, the tested form may be a part): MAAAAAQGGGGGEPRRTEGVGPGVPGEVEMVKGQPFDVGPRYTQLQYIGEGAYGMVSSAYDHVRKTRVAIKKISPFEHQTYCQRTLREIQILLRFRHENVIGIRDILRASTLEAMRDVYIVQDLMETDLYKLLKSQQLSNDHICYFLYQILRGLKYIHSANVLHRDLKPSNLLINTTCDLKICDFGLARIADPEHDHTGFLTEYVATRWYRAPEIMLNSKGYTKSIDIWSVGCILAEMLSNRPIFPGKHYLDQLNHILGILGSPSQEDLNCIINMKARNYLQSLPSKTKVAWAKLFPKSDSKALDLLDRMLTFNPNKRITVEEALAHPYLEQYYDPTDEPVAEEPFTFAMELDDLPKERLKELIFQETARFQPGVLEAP
Assay [15] concerns the target T2, Mixed lineage kinase domain-like protein (Homo sapiens) (UniProt Q8NB16).
T2 sequence (whole entry): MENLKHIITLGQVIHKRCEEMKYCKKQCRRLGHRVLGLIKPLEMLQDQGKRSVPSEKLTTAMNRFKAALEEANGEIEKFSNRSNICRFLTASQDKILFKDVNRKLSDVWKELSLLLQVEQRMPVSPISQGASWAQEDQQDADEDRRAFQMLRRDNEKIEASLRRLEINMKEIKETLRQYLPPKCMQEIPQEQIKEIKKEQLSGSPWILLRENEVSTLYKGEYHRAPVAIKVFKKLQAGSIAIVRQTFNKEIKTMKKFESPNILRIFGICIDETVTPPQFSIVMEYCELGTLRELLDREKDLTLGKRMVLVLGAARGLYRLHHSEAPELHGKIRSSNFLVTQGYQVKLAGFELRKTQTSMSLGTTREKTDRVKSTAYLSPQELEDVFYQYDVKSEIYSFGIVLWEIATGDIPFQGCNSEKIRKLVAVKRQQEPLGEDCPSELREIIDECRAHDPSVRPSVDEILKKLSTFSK
As to the kind of experiment: Inhibition of MLKL in human HeLa cells lysate at 2 uM pre incubated for 15 mins followed by ADP acyl phosphate probe addition and measured after 10 mins by LC-MS/MS analysis relative to control. The format is subcellular. The conditions noted are these: time 25.0 min.

Assay [16] addresses Serine/threonine-protein kinase 3/4 (Homo sapiens) (UniProt Q13043+Q13188). Kind of assay: Inhibition of MST1/2 in human HeLa cells lysate at 2 uM pre incubated for 15 mins followed by ADP acyl phosphate probe addition and measured after 10 mins by LC-MS/MS analysis relative to control. In kind it is subcellular. The conditions noted are these: time 25.0 min.

Chain of Insulin receptor (P06213 28-758 limits assumed): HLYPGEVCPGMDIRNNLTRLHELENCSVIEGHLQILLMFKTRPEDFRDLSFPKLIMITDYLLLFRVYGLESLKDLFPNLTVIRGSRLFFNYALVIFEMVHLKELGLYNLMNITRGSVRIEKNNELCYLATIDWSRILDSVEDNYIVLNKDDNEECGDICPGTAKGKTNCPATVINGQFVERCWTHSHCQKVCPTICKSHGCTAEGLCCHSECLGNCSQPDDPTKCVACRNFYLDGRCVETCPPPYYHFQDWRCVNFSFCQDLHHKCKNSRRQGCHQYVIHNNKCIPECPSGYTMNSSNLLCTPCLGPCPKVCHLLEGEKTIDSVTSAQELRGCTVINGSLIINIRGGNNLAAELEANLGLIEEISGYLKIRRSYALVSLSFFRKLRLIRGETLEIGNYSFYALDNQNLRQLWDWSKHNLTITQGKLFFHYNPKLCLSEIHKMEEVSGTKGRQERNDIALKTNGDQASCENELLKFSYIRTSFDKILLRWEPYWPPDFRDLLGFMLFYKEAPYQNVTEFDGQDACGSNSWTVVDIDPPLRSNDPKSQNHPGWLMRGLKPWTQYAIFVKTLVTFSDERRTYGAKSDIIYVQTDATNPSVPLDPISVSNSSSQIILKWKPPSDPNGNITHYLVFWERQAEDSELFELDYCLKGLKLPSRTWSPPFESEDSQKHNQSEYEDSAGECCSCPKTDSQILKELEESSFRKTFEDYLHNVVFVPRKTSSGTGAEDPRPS
Chain of Insulin receptor (P06213 763-1382 limits assumed): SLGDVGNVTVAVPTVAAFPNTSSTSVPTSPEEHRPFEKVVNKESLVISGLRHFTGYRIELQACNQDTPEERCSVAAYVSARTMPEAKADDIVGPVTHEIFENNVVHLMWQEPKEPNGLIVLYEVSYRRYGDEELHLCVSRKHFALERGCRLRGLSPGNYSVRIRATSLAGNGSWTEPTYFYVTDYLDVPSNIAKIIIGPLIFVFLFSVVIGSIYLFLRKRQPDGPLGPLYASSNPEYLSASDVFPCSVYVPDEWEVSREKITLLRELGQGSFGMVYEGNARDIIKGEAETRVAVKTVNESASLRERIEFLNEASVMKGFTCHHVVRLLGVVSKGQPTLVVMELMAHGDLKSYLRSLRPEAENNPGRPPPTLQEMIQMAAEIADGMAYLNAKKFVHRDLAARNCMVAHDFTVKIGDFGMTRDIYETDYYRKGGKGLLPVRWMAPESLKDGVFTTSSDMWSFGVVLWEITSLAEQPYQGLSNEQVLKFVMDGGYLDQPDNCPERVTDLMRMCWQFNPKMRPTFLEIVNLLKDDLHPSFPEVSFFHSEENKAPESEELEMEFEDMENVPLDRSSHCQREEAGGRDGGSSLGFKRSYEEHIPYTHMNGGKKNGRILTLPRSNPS
Chain of Serine/threonine-protein kinase 3/4 (Homo sapiens) (Q13043 whole entry, looked up): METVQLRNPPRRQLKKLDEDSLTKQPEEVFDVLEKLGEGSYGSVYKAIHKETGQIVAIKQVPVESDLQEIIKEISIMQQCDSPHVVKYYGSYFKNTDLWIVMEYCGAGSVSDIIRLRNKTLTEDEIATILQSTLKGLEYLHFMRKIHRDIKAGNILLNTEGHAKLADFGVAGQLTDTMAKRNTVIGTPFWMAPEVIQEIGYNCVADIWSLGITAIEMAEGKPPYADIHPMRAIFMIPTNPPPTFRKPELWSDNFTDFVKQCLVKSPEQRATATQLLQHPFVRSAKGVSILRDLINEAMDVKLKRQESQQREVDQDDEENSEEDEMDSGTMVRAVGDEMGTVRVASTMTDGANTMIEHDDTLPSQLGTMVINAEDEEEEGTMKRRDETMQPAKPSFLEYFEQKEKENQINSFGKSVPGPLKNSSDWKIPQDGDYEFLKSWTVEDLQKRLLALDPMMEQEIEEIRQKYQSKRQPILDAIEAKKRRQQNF
Chain of Serine/threonine-protein kinase 3/4 (Homo sapiens) (Q13188 whole entry, looked up): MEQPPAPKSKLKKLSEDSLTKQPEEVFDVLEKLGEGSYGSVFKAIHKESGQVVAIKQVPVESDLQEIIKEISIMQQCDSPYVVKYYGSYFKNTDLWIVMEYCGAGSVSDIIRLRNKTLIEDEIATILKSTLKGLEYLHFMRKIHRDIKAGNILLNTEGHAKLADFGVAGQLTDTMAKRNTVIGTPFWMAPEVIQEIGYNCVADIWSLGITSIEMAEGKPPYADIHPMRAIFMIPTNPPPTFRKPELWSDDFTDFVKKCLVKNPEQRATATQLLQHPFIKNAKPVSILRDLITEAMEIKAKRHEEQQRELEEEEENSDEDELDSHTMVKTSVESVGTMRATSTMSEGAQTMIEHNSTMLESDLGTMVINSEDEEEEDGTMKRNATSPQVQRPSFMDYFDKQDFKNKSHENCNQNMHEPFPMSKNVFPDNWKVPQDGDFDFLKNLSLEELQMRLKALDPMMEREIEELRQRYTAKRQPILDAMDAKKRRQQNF
Chain of Glycogen synthase kinase-3 beta (P49841 whole entry, looked up, canonical isoform): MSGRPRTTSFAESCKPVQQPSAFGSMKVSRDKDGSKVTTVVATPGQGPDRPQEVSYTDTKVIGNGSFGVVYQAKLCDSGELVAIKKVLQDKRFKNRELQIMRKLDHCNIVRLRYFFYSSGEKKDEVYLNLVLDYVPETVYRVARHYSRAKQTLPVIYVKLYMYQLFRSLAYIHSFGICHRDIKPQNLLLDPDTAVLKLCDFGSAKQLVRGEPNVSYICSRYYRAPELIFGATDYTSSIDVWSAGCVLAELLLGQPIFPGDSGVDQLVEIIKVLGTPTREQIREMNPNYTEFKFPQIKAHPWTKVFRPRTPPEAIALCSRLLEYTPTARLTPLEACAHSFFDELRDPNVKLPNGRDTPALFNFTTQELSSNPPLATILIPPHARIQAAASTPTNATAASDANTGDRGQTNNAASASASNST

Broadly, the inhibition is the drop in the measured response relative to a control, in per cent. For orientation: IC50 means the concentration that inhibits the measured activity by half. A high value points to lower potency. Consider `CCOc1cc(N2CCC(O)CC2)ccc1Nc1ncc2c(n1)N(C)c1ccccc1C(=O)N2C`, for which the inhibition at 10 µM in assay [1] came out at 37.4%. The IC50 in [2] was 39 µM; in assay [4], above 50 µM; in assay [7], above 50 µM; in [8], above 50 µM; in assay [10], above 50 µM; in [14] it was above 50 µM. Moreover, the inhibition in assay [3] was -3.4%; in [5], 5.1%; in [6] it was -3.1%; in assay [9], 5%; in [11], 13.9%; in assay [12], 37%. In addition, the results for the inhibition in [13], in assay [15] and in [16] were -7.1%, 35.6% and -1.2%, respectively.

These data come from ChEMBL document CHEMBL5661979, “Pharmacological inhibition of BMK1 suppresses tumor growth through promyelocytic leukemia protein” (Cancer Cell, 2010).
